Source: ChEMBL document CHEMBL3826925, “Design, synthesis and biological evaluation of PSMA/hepsin-targeted heterobivalent ligands” (Eur J Med Chem, 2016)

Columns and labels:
Serine protease hepsin = Serine protease hepsin (Homo sapiens, UniProt P05981); assay: Inhibition of recombinant human hepsin using Boc-QAR-AMC as substrate preincubated for 30 mins followed by substrate addition by fluorescence assay
[1] = target: Glutamate carboxypeptidase 2 (Homo sapiens, UniProt Q04609); assay: Inhibition of PSMA (unknown origin) assessed as reduction in glutamate formation using NAAG as substrate preincubated for 30 mins followed by substrate addition by Amplex red assay
Sequence of Glutamate carboxypeptidase 2 (Q04609 whole entry): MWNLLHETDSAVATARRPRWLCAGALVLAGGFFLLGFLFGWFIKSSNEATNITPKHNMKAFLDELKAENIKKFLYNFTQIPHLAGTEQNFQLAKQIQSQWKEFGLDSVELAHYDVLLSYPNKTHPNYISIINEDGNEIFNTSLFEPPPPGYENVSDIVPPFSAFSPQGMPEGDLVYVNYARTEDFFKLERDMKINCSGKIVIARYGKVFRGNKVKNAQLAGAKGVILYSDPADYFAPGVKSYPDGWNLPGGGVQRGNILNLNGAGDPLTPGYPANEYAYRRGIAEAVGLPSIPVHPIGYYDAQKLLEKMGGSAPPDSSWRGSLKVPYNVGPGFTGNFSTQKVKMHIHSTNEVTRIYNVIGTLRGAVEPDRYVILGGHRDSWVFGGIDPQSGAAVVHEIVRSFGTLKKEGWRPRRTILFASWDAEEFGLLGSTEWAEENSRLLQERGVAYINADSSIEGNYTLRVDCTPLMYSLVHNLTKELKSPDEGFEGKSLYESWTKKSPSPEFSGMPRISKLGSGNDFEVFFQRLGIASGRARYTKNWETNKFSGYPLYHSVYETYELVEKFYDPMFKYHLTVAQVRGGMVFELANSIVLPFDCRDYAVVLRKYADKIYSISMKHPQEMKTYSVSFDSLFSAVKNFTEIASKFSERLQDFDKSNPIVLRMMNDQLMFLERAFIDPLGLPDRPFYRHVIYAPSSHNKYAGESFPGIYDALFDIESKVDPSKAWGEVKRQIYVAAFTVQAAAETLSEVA

[2] = Drug uptake in human PC3-ML cells expressing PSMA at 10 to 1000 nM after 4 hrs by flow cytometry; type: ADME, cell-based; conditions: 1 µM
[3] = Drug uptake in human PC3-ML cells expressing hepsin/PSMA at 100 to 1000 nM after 4 hrs by flow cytometry; type: ADME, cell-based; conditions: 1 µM
Procedure, shortened: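 Cells seeded at 5 × 10^5 per well and grown 48 h to full adhesion. Medium then replaced with compound in RPMI 1640 with 10% FBS for 4 h (methods state final concentration 10 µg/mL). Cells washed twice with cold PBS, fixed in 4% paraformaldehyde for 10 min, and uptake read by flow cytometry.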

Tumour [4] = assay: Drug uptake in tumor of NOD/Shi-scid/IL-2Rgamma null mouse xenografted with human PC3-ML cells expressing PSMA at 1 nmol, iv measured 24 hrs post dosing by near infrared optical imaging analysis; type: ADME, organism-based, Neoplasm; conditions: in vivo
Procedure, shortened: (§1)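 Six-week-old male NSG mice received 1 million tumor cells subcutaneously in the upper flank. Two weeks later, 1 nmol of the Cy7-labelled ligand in 100 uL PBS was injected via tail vein. NIR fluorescence images were taken 24 hr post injection with a small-animal imaging system.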

Tumour [5] = assay: Drug uptake in tumor of NOD/Shi-scid/IL-2Rgamma null mouse xenografted with human PC3-ML cells expressing PSMA/HPN at 1 nmol, iv measured 24 hrs post dosing by near infrared optical imaging analysis; type: ADME, organism-based, Neoplasm; conditions: in vivo; procedure, shortened: as §1

Sequence of Serine protease hepsin (P05981 1-162 limits assumed): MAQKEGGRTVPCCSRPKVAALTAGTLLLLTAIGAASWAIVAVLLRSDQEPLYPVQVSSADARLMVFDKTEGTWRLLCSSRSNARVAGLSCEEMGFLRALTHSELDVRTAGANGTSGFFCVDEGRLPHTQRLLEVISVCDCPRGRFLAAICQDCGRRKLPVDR
Sequence of Serine protease hepsin (P05981 163-417 limits assumed): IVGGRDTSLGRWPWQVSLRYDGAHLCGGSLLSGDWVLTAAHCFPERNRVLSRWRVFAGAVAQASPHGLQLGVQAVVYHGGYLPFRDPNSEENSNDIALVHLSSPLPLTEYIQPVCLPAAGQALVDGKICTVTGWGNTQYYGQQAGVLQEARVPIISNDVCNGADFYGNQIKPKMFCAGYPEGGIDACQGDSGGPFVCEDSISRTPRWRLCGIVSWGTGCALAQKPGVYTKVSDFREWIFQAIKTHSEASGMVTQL

An IC50 (Serine protease hepsin) of 44 µM was found for `N=C(N)c1ccc2[nH]c(-c3ccccc3O)cc2c1` in this work.
An IC50 (Serine protease hepsin) of 70 µM was found for `N=C(N)c1ccc2[nH]c(-c3cc(-c4cccs4)ccc3O)cc2c1` in this work.
An IC50 (Serine protease hepsin) of 5.9 µM was found for `N=C(N)c1ccc2[nH]c(-c3cc(-c4ccc(F)cc4)ccc3O)cc2c1` in this work.
An IC50 (Serine protease hepsin) of 11 µM was found for `CC(C)(C)OC(=O)NCc1ccc(-c2ccc(O)c(-c3cc4cc(C(=N)N)ccc4[nH]3)c2)cc1` in this work.
For `CC(=O)NC(=N)c1ccc2[nH]c(-c3cc(-c4ccc(CNC(=O)[C@H](CCCCNC(=O)CCCCC[N+]5=C(/C=C/C6=CC(=C/C=C7/N(C)c8ccc(S(=O)(=O)O)cc8C7(C)C)/CCC6)C(C)(C)c6cc(S(=O)(=O)O)ccc65)NC(=O)CCCCCCC(=O)NCCCCC(NC(=O)N[C@@H](CCC(=O)O)C(=O)O)C(=O)O)cc4)ccc3O)cc2c1` (stereo partly specified), the IC50 [1] was 25 nM, the Drug uptake [2] was “Active” and the Drug uptake [3] was “Active”.
An IC50 (Serine protease hepsin) of 9.3 µM was found for `N=C(N)c1ccc2[nH]c(-c3cc(-c4ccc(CN)cc4)ccc3O)cc2c1` in this work.
An IC50 (Serine protease hepsin) of 14 µM was found for `N=C(N)c1ccc2[nH]c(-c3cc(-c4ccc(C(F)(F)F)cc4)ccc3O)cc2c1` in this work.
An IC50 (Serine protease hepsin) of 7.3 µM was found for `COc1ccc(-c2ccc(O)c(-c3cc4cc(C(=N)N)ccc4[nH]3)c2)cc1` in this work.
An IC50 (Serine protease hepsin) of 8.9 µM was found for `N=C(N)c1ccc2[nH]c(-c3cc(-c4ccccc4)ccc3O)cc2c1` in this work.
An IC50 (Serine protease hepsin) of 23 µM was found for `N=C(N)c1ccc2[nH]c(-c3cc(-c4ccc(Cl)cc4)ccc3O)cc2c1` in this work.
In the case of `CN1/C(=C/C=C2C=C(/C=C/C3=[N+](CCCCCC(=O)NCCCC[C@H](NC(=O)CCCCCCC(=O)NCCCCC(NC(=O)N[C@@H](CCC(=O)O)C(=O)O)C(=O)O)C(=O)NCc4ccc(-c5ccc(O)c(-c6cc7cc(C(=N)N)ccc7[nH]6)c5)cc4)c4ccc(S(=O)(=O)O)cc4C3(C)C)CCC/2)C(C)(C)c2cc(S(=O)(=O)O)ccc21` (stereo partly specified), the Drug uptake [2] is reported as “Active”, the Drug uptake [3] is reported as “Active” and the Drug uptake (Tumour [4]) is reported as “Not Active”. The Drug uptake (Tumour [5]) was “Active”.
